Screening results as filed in PubChem BioAssay.
The entries come from a sample that favours hits as a whole.
KCC2 mod – KCC2 cotransporter modulators, thallium flux, primary screen, cell-based, HEK293 KCC2, FluoZin-2 fluorescence, MLSMR; Solute carrier family 12 member 5 (Homo sapiens), Q9H2X9; KCC2 cells, thallium flux FluoZin-2 fluorescence; B-score of Tl+ flux slope (higher = more flux/activation; lower = inhibition) at 10 µM; 190,000 compounds, 2.2% hits;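 active means thallium flux slope and its plate-corrected score both differing from the plate sample mean at a set confidence after two filtering rounds, in either direction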;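 further: slope of fluorescence scaled to starting intensity during 10 to 20 s after thallium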
p-CIP stab down – p/CIP-EGFP fusion destabilizers, primary screen, fluorescence, F442A cells; 16 h; decrease of EGFP signal, % at 10 µM; 290,000 compounds, 0.01% hits; AID 1984, 2009;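 active means EGFP signal decrease of at least 30% at 10 µM or well 3 SD below plate mean, unless failing retest; inactive means the rest, including hits failing retest or dose response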
Dynein cargo inh – inhibitors of GR-EGFP nuclear translocation, primary screen, dynein cargo transport inhibitor project, imaging, high-content, 3617.4 mouse cells; test concentration mostly 20 µM; stimulated with dexamethasone, 1 µM; stronger effect = lower value; z-score, hits read low; 220,000 compounds, 0.47% hits;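 active means plate z-score of nuclear minus cytoplasmic receptor signal below a set negative limit, without overly bright fluorescence or cell loss, cut at about -3.5 in these data, passing the limit was not always enough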;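 further: z-score of nuclear minus cytoplasmic ring GR-EGFP intensity difference per well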
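Buffer or medium: Induction medium lacking tetracycline, stripped serum | Also added: Dexamethasone agonist, 1.0 µM final, for 30 min | Timing: 48 h induction, 1 h compound, 30 min dex at 37 °C | Detection: Formaldehyde fixation, Hoechst nuclear stain, 10x automated fluorescence imaging | Measure: Nuclear versus cytoplasmic GR-EGFP signal, averaged per well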
V-ATPase pHluor – regulators of yeast V-ATPase proton pumping, primary screen, pHLuorin cytosolic pH fluorescence. response, % at 10 µM. AID 504577, 2011. S. cerevisiae. 350,000 compounds, 0.37% hits; in the data active means response mostly above about 7.3%, no sharp cut-off; inactive means mostly below about 5.4%; further: actives read high
ABCB6 inh 2 – ABCB6 transporter inhibitors, primary screen, K562-ABCB6 cells, flow cytometry, MLPCN library | ATP-binding cassette sub-family B member 6 (Homo sapiens), Q9NP58 | K562-ABCB6 porphyrin accumulation, 1 h; stronger effect = lower value | fluorescence ratio to DMSO, % at 10 µM | 360,000 compounds, 0.19% hits;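 active means fluorescence ratio to DMSO below 75%, the collection mean minus 3 SD; inconclusive means too few cells collected in the well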;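 further: signal is porphyrin accumulated inside mitochondria; lower ratio means ABCB6 inhibition with less porphyrin fluorescence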
Target sequence (Q9NP58 whole entry, looked up): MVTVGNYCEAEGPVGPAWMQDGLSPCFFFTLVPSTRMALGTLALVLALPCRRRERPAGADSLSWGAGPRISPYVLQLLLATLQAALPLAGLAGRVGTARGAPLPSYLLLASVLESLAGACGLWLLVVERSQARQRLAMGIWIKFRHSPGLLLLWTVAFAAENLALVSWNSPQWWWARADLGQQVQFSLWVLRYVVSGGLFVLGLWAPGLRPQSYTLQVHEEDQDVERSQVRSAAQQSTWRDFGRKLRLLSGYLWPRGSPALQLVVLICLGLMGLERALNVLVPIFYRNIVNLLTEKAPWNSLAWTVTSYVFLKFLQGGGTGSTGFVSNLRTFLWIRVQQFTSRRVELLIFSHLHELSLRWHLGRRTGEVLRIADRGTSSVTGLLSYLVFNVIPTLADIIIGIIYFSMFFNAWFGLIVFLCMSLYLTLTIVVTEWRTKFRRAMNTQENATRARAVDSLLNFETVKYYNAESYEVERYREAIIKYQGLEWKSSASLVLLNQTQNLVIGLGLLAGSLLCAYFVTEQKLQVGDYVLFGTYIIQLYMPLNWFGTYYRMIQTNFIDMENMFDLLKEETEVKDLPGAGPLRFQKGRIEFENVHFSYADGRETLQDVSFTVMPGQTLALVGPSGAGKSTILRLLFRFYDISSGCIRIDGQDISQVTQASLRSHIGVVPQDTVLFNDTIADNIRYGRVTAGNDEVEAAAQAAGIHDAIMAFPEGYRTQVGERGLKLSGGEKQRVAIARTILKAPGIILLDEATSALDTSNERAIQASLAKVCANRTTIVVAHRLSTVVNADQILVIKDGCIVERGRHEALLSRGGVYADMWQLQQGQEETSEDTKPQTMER
KCC2 sec1 – KCC2 modulators in sodium-free buffer, confirmation, cell-based, HEK293 KCC2, thallium flux, secondary assay; normalised thallium flux (F/F0 slope) at 10 µM; AID 1713, 2009; FluoZin2 fluorescence; stronger effect = higher value; shares compounds with KCC2 mod; 3,700 compounds, 15% hits;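 active means thallium flux slope above the same plate's solvent-only control mean plus 3 SD; inconclusive means the two replicate wells disagree; inactive means no significant difference from solvent-only control wells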
KCC2 bumet counter – thallium flux persisting under bumetanide in KCC2 cells, confirmation, counter-screen for KCC2 modulator project, cell-based, HEK293 KCC2, FluoZin2, secondary assay 3; AID 1714, 2009; normalized thallium flux at 10 µM; shares compounds with KCC2 mod; HEK293-KCC2 + bumetanide/ouabain; stronger effect = higher value; 3,700 compounds, 49% hits;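 active means thallium entry rate above the same plate's blocked-transporter control wells by more than 3 SD; inconclusive means the two repeat wells disagree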;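 further: raw slope of fluorescence over initial fluorescence between 10 and 20 s after thallium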
KCC2 sec2 – KCC2 modulators without ouabain present, confirmation, cell-based, HEK293 KCC2, thallium flux, FluoZin2, secondary assay 2. shares compounds with KCC2 mod. AID 1715, 2009. thallium flux FluoZin2 fluorescence; actives lie on both sides; F/F0 rise rate, 10–20 s post-thallium. 3,700 compounds, 23% hits. normalized thallium flux at 10 µM;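 active means thallium flux slope more than 3 SD above or below the plate's solvent-only control mean, mostly below; inconclusive means the two repeat wells disagreed; inactive means no significant shift from solvent-only controls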
HEK counter1 – thallium flux modulation in parental HEK cells, confirmation, counter-screen for KCC2 modulator project, cell-based, counterscreen 1; thallium flux rate (normalised fluorescence) at 10 µM; AID 1716, 2009; 3,700 compounds, 46% hits; HEK293 parental cells, thallium flux FluoZin2, ouabain; baseline-ratio fluorescence slope, 10–20 s after thallium; shares compounds with KCC2 mod;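 active means thallium flux rate significantly above the same plate's solvent-only control wells, beyond their mean plus 3 SD; inconclusive means the two replicate wells gave conflicting results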
KCC2 ouabain – KCC2 inhibitors and activators, ouabain retest, confirmation, HEK-KCC2 cells; raw Tl+ flux slope (below DMSO = inhibition, above = activation) at 10 µM; 3,700 compounds, 48% hits; AID 1717, 2009; shares compounds with KCC2 mod; HEK293-KCC2, thallium flux FluoZin2 fluorescence; bidirectional: low = inhibitor, high = activator;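 active means thallium flux slope beyond 3 SD from same-plate DMSO control mean in most replicates, usually higher, sometimes lower; inconclusive means repeat tests gave conflicting results; inactive means no significant difference from controls in most replicates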;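 further: slope of initial-normalized fluorescence between seconds 10 and 20 after thallium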
HEK counter2 – native HEK Tl+ uptake effects, second counter-screen – HEK cells, counterscreen 2, counter-screen for KCC2 modulator project, confirmation. shares compounds with KCC2 mod. 3,700 compounds, 33% hits. thallium flux slope at 10 µM. AID 1718, 2009. HEK293 parental, thallium flux FluoZin-2 fluorescence slope;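 active means thallium flux slope above the same plate's solvent-control mean plus 3 SD in both duplicate wells; inconclusive means duplicate wells that disagreed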;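 further: run without ouabain in cells lacking the KCC2 cotransporter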
A number is an active result; . = inactive; ? = inconclusive; / = not tested or not shown.

SMILES | KCC2 mod | p-CIP stab down | Dynein cargo inh | V-ATPase pHluor | ABCB6 inh 2 | KCC2 sec1 | KCC2 bumet counter | KCC2 sec2 | HEK counter1 | KCC2 ouabain | HEK counter2
C=CCNC(=S)NC(=O)c1oc2ccccc2c1C | 11 | . | . | . | . | . | 0.035 | . | 0.021 | 0.042 | 0.012
COC(=O)c1ccccc1-c1ccc(/C=N/NC(N)=O)o1 | . | . | . | . | . | / | / | / | / | / | /
CN1CCN(CCNC(=O)c2ccc3nc(-c4ccc(F)cc4)c(-c4ccc(F)cc4)nc3c2)CC1 | / | . | / | . | . | / | / | / | / | / | /
CC(C1CC2CCC1C2)n1c(-c2cccs2)n[nH]c1=S (stereo not drawn) | 72.1 | . | . | . | . | . | 0.0823 | 0.0416 | 0.0342 | 0.0413 | 0.0318
O=C(O)c1ccc(CN2C[C@@H](CO)O[C@@H](n3cnc4c(NCc5ccc(F)cc5)ncnc43)C2)cc1 | / | / | / | / | . | / | / | / | / | / | /
Cc1[nH]n2c(=O)cc(C(C)(C)C)nc2c1-c1ccccc1 | / | . | . | . | . | / | / | / | / | / | /
CC1Cc2ccccc2N1CC(=O)Nc1ccc(S(=O)(=O)N(C)C)cc1 (stereo not drawn) | -3.9 | . | . | . | . | . | . | . | . | . | ?
CC(C)n1c(CSCc2ccc(Cl)cc2Cl)n[nH]c1=S | 9.3 | . | . | . | . | . | 0.083 | . | 0.028 | 0.053 | 0.013
O=C(NCCOc1ccccc1F)c1ccccc1SCc1ccc(F)cc1 | -6.2 | . | . | . | . | . | . | 0.022 | . | 0.012 | .
CCC(Sc1ncnc2sc(C)c(C)c12)C(=O)OC (stereo not drawn) | / | . | . | . | . | 0.026 | 0.056 | 0.046 | 0.042 | 0.044 | 0.036
COc1ccc2nc(NNC(=O)C3COc4ccccc4O3)sc2c1 (stereo not drawn) | 5.1 | . | . | . | . | . | 0.02 | . | 0.011 | ? | .
NN/C(=C\[N+](=O)[O-])Nc1ccc(Cl)cc1 | 6.7 | . | . | . | . | . | 0.023 | . | 0.01 | . | .
Oc1[nH]c2ccc(Br)cc2c1N=NC(=S)N1CCOCC1 | / | . | . | . | . | / | / | / | / | / | /
COc1ccc(C(=O)NC(=S)N2CCN(c3ccc([N+](=O)[O-])cc3)CC2)cc1 | 4.1 | . | . | . | . | . | 0.012 | . | 0.0096 | 0.029 | 0.011
Cc1cc(C)c(NC(=O)NC(=O)c2cccc(F)c2)c(C)n1 | -4.13 | . | . | . | . | . | . | . | . | . | ?
CC1(C(=O)NCc2ccc3c(c2)OCO3)CCN1C(=O)C1(c2ccc(Cl)cc2)CC1 (stereo not drawn) | / | / | / | / | . | / | / | / | / | / | /
Cc1ccc(C)c(N(C)C(=O)COc2cc(=O)n(C)c3ccccc23)c1 | -4.1 | . | . | . | . | . | . | . | . | . | .
CC1CC(C)CN(C(=O)CCNC(=O)c2ccccc2Cl)C1 (stereo not drawn) | / | . | / | . | . | / | / | / | / | / | /
O=C(c1ccc(S(=O)(=O)N2CCOCC2)cc1)N1CCc2ccccc21 | / | . | / | . | . | / | / | / | / | / | /
COc1ccc(Cl)cc1C(=O)CSc1nc(N)cc(N)n1 | -8.65 | . | . | . | . | . | . | . | . | . | .
CCOCCn1c(CN2CCN(CC)CC2)nc2c1c(=O)n(C)c(=O)n2C | 6.3 | . | . | . | . | . | . | . | . | . | .
CCC(CC)C1C(C#N)=C(N)Oc2n[nH]c(C)c21 (stereo not drawn) | / | . | . | . | . | . | . | . | . | 0.0164 | .
COc1ccc(C2CC=C(C(C)=O)CN2S(=O)(=O)c2ccc(C)cc2)cc1 (stereo not drawn) | / | / | / | / | . | / | / | / | / | / | /
CC(CCc1ccccc1)NC(=O)/C=C/c1ccc(Cl)cc1 (stereo not drawn) | -8.1 | . | . | . | . | . | . | . | . | . | .
COc1ccccc1NC(=O)c1ccc(NS(=O)(=O)c2cccc3cccnc23)cc1 | . | . | . | . | . | / | / | / | / | / | /
SMILES | KCC2 mod | p-CIP stab down | Dynein cargo inh | V-ATPase pHluor | ABCB6 inh 2 | KCC2 sec1 | KCC2 bumet counter | KCC2 sec2 | HEK counter1 | KCC2 ouabain | HEK counter2
OC(c1ccc2ccccc2c1)c1ncc(-c2cccc3ccccc23)[nH]1 (stereo not drawn) | / | / | / | / | . | / | / | / | / | / | /
O=C(NCc1nc(-c2ccccc2)cs1)c1ccccc1 | -4.3 | . | . | . | . | . | ? | 0.022 | . | ? | .
CCC(c1nnc(SCc2nc3ccccc3s2)n1Cc1ccccc1)N(C)C (stereo not drawn) | / | . | . | . | . | . | . | ? | . | . | .
CC(CNC(=O)CC[C@H]1O[C@@H](n2ccc(=O)[nH]c2=O)[C@H](O)[C@@H]1O)c1ccccc1 (stereo partly drawn) | / | / | / | / | . | / | / | / | / | / | /
O=S(=O)(Nc1cc(Sc2cccc3cccnc23)c(O)c2ccccc12)c1ccccc1 | 48 | . | . | / | / | 0.035 | 0.08 | 0.044 | 0.049 | 0.058 | 0.015
CCc1c(C)sc(NC(=O)c2cc(CC(C)C)on2)c1C#N | . | . | . | . | . | / | / | / | / | / | /
Cc1[nH]n(-c2ccccc2)c(=O)c1C(=O)c1cccc(F)c1 | . | . | . | . | . | / | / | / | / | / | /
COc1ccccc1NS(=O)(=O)c1cccc2cccnc12 | 2.7 | . | . | . | . | . | 0.014 | . | ? | . | ?
OCc1nc2c(ccc3ccccc32)[nH]1 | / | . | / | . | . | / | / | / | / | / | /
CC(C)Cc1cc(C(=O)Nc2sc3c(c2C#N)CCC3)no1 | 4.8 | . | . | . | . | . | 0.017 | . | 0.0174 | 0.0272 | 0.014
CN(C)CCOc1ccc2c(c1)C(=O)C(=Cc1ncc([N+](=O)[O-])n1C)C2 | / | / | / | . | . | / | / | / | / | / | /
